Measured values published in ChEMBL document CHEMBL5724801, “EUbOPEN Chemogenomics Library - Multiplex” (2024).
Several values for one entry are separate records, joined by “and”; a condition that tells them apart may be missing. Identical values can stand only once.

Tested on: HEK-293T
Assay: Multiplex assay against HEK293T
Format: toxicity, cell-based
Settings: human
Outline: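 At seeding, live cells were stained with Hoechst33342, BioTracker Green Microtubule Cytoskeleton Dye, MitoTracker Red and Annexin V Alexa Fluor 680. After compound addition they were imaged on a CQ1 microscope at 37°C and 5% CO2, and CellPathfinder machine-learning gating sorted them into Hoechst high-intensity objects or normal cells, with normal cells further split into healthy, pyknosed or fragmented nuclei and pyknosed cells into mitotic or apoptotic. Tubulin, mitochondrial-mass and membrane-permeability phenotypes are given as per cents of cells with healthy nuclei.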

[1] = 12 h, 1 µM, compound concentration 1 uM
[2] = 12 h, 10 µM, compound concentration 10 uM
[3] = 24 h, 1 µM, compound concentration 1 uM
[4] = 24 h, 10 µM, compound concentration 10 uM
[5] = 48 h, 1 µM, compound concentration 1 uM
[6] = 48 h, 10 µM, compound concentration 10 uM

## COc1cc(OC2CCN(C(C)=O)CC2)ccc1C(=O)N1CCC(N2C(=O)OCc3ccccc32)CC1
[1]
  Population Apoptotic (%): 28% and 48%
  Population Fragmented Nuclei (%): 5%
  Population Healthy Nuclei (%): 83% and 76%
  Population Hoechst High Intensity Objects (%): 7%
  Population Membrane Permeable-Phenotype (%): 0%
  Population Mitochondria Different-Phenotype (%): 37% and 59%
  Population Mitotic Cells (%): 71% and 51%
  Population Normal (%): 92%
  Population Pyknosed Nuclei (%): 11% and 18%
  Population Tubulin-Different-Phenotype (%): 26% and 21%
  Total Cell Count: 477 and 381
[2]
  Population Apoptotic (%): 40% and 67%
  Population Fragmented Nuclei (%): 9% and 4%
  Population Healthy Nuclei (%): 77% and 80%
  Population Hoechst High Intensity Objects (%): 8% and 6%
  Population Membrane Permeable-Phenotype (%): 0%
  Population Mitochondria Different-Phenotype (%): 57% and 77%
  Population Mitotic Cells (%): 60% and 32%
  Population Normal (%): 91% and 93%
  Population Pyknosed Nuclei (%): 13% and 14%
  Population Tubulin-Different-Phenotype (%): 47% and 40%
  Total Cell Count: 436 and 316
[3]
  Population Apoptotic (%): 28% and 48%
  Population Fragmented Nuclei (%): 9% and 7%
  Population Healthy Nuclei (%): 78% and 80%
  Population Hoechst High Intensity Objects (%): 4% and 6%
  Population Membrane Permeable-Phenotype (%): 2% and 0%
  Population Mitochondria Different-Phenotype (%): 25% and 40%
  Population Mitotic Cells (%): 71% and 51%
  Population Normal (%): 95% and 93%
  Population Pyknosed Nuclei (%): 11% and 12%
  Population Tubulin-Different-Phenotype (%): 17% and 15%
  Total Cell Count: 598 and 491
[4]
  Population Apoptotic (%): 31% and 49%
  Population Fragmented Nuclei (%): 8% and 7%
  Population Healthy Nuclei (%): 78%
  Population Hoechst High Intensity Objects (%): 3% and 4%
  Population Membrane Permeable-Phenotype (%): 0%
  Population Mitochondria Different-Phenotype (%): 44% and 58%
  Population Mitotic Cells (%): 68% and 50%
  Population Normal (%): 96% and 95%
  Population Pyknosed Nuclei (%): 13% and 14%
  Population Tubulin-Different-Phenotype (%): 36% and 29%
  Total Cell Count: 523 and 393
[5]
  Population Apoptotic (%): 20% and 33%
  Population Fragmented Nuclei (%): 13% and 11%
  Population Healthy Nuclei (%): 78% and 80%
  Population Hoechst High Intensity Objects (%): 3% and 2%
  Population Membrane Permeable-Phenotype (%): 1%
  Population Mitochondria Different-Phenotype (%): 19% and 23%
  Population Mitotic Cells (%): 79% and 66%
  Population Normal (%): 96% and 97%
  Population Pyknosed Nuclei (%): 8% and 7%
  Population Tubulin-Different-Phenotype (%): 13% and 12%
  Total Cell Count: 902 and 655
[6]
  Population Apoptotic (%): 36%
  Population Fragmented Nuclei (%): 13% and 12%
  Population Healthy Nuclei (%): 78% and 80%
  Population Hoechst High Intensity Objects (%): 4% and 3%
  Population Membrane Permeable-Phenotype (%): 0%
  Population Mitochondria Different-Phenotype (%): 30% and 39%
  Population Mitotic Cells (%): 63%
  Population Normal (%): 95% and 96%
  Population Pyknosed Nuclei (%): 8% and 7%
  Population Tubulin-Different-Phenotype (%): 21% and 16%
  Total Cell Count: 813 and 625

## Cl.Cl.OCCOCCN1CCN(C(c2ccccc2)c2ccc(Cl)cc2)CC1 (stereo unspecified) [HYDROXYZINE HYDROCHLORIDE]
[1]
  Population Apoptotic (%): 34% and 70%
  Population Fragmented Nuclei (%): 7% and 5%
  Population Healthy Nuclei (%): 79% and 84%
  Population Hoechst High Intensity Objects (%): 6% and 9%
  Population Membrane Permeable-Phenotype (%): 0%
  Population Mitochondria Different-Phenotype (%): 48% and 58%
  Population Mitotic Cells (%): 66% and 29%
  Population Normal (%): 93% and 90%
  Population Pyknosed Nuclei (%): 13% and 9%
  Population Tubulin-Different-Phenotype (%): 24% and 28%
  Total Cell Count: 394 and 362
[2]
  Population Apoptotic (%): 49% and 68%
  Population Fragmented Nuclei (%): 8% and 6%
  Population Healthy Nuclei (%): 71% and 73%
  Population Hoechst High Intensity Objects (%): 11% and 19%
  Population Membrane Permeable-Phenotype (%): 0% and 1%
  Population Mitochondria Different-Phenotype (%): 71% and 83%
  Population Mitotic Cells (%): 50% and 31%
  Population Normal (%): 88% and 80%
  Population Pyknosed Nuclei (%): 19% and 20%
  Population Tubulin-Different-Phenotype (%): 65% and 59%
  Total Cell Count: 354 and 327
[3]
  Population Apoptotic (%): 22% and 43%
  Population Fragmented Nuclei (%): 10% and 11%
  Population Healthy Nuclei (%): 78%
  Population Membrane Permeable-Phenotype (%): 0%
  Population Mitochondria Different-Phenotype (%): 34% and 41%
  Population Mitotic Cells (%): 77% and 56%
  Population Normal (%): 97% and 86%
  Population Pyknosed Nuclei (%): 11% and 9%
  Population Tubulin-Different-Phenotype (%): 22% and 17%
  Total Cell Count: 566 and 481
[4]
  Population Apoptotic (%): 29% and 59%
  Population Fragmented Nuclei (%): 10% and 8%
  Population Healthy Nuclei (%): 74% and 71%
  Population Hoechst High Intensity Objects (%): 8% and 22%
  Population Membrane Permeable-Phenotype (%): 0%
  Population Mitochondria Different-Phenotype (%): 55% and 72%
  Population Mitotic Cells (%): 70% and 40%
  Population Normal (%): 91% and 77%
  Population Pyknosed Nuclei (%): 15% and 19%
  Population Tubulin-Different-Phenotype (%): 49% and 43%
  Total Cell Count: 472 and 383
[5]
  Population Apoptotic (%): 23% and 46%
  Population Fragmented Nuclei (%): 14%
  Population Healthy Nuclei (%): 79%
  Population Hoechst High Intensity Objects (%): 1% and 3%
  Population Membrane Permeable-Phenotype (%): 1% and 0%
  Population Mitochondria Different-Phenotype (%): 19%
  Population Mitotic Cells (%): 76% and 53%
  Population Normal (%): 98% and 96%
  Population Pyknosed Nuclei (%): 5% and 6%
  Population Tubulin-Different-Phenotype (%): 14% and 12%
  Total Cell Count: 932 and 676
[6]
  Population Apoptotic (%): 38% and 60%
  Population Fragmented Nuclei (%): 14% and 15%
  Population Healthy Nuclei (%): 76% and 72%
  Population Hoechst High Intensity Objects (%): 6% and 16%
  Population Membrane Permeable-Phenotype (%): 0%
  Population Mitochondria Different-Phenotype (%): 45% and 53%
  Population Mitotic Cells (%): 61% and 40%
  Population Normal (%): 93% and 83%
  Population Pyknosed Nuclei (%): 9% and 12%
  Population Tubulin-Different-Phenotype (%): 35%
  Total Cell Count: 627 and 539
